Measured values taken from ChEMBL document CHEMBL1145135, “Structure-activity relationships of the p38alpha MAP kinase inhibitor 1-(5-tert-butyl-2-p-tolyl-2H-pyrazol-3-yl)-3-[4-(2-morpholin-4-yl-ethoxy)naph- thalen-1-yl]urea (BIRB 796)” (J Med Chem, 2003).
Activity calls are given as the source filed them. The calls are words filed in the database; no cut-off is given here.

What was measured:
[1] = target: Mitogen-activated protein kinase 14 (Mus musculus, UniProt P47811); assay: Kd value and murine Mitogen-activated protein kinase p38 alpha complex was calculated
[2] = target: Mitogen-activated protein kinase 14 (Mus musculus) (UniProt P47811)
[3] = target: Tumor necrosis factor (Mus musculus) (UniProt P06804); assay: Tested for inhibition of Tumor necrosis factor, alpha in LPS-stimulated mice at a dose of 30 mg/kg
Tumor necrosis factor [4] = target: T1, Tumor necrosis factor (Homo sapiens, UniProt P01375); assay: Tested for inhibition of Tumor necrosis factor, alpha in THP cells; assay type: functional, cell-based
Outline: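 THP-1 cells preincubated with or without compound 30 min at 37 °C, 5% CO2, then stimulated with LPS (1 μg/mL final) for a further 18–24 h. Human TNF-α in supernatant measured by ELISA.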

[5] = Tested for plasma level after 90 min of 30 mg/kg dose administered in mice; assay type: ADME, organism-based; design: dose 30 mg/kg; settings: mouse, read-out: Activity
Outline: (§1)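 Plasma compound concentration (ng/mL) measured 90 min after oral dosing in LPS-stimulated mice at 10 or 30 mg/kg.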

Tumor necrosis factor [6] = target: T1, Tumor necrosis factor; assay: Tested for inhibition of Tumor necrosis factor, alpha in human whole blood; assay type: functional, tissue-based
Outline: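 Freshly drawn heparinized human whole blood mixed with compound serially diluted in human type AB serum, held 30 min at 37 °C, then stimulated ex vivo with E. coli LPS 0111:B4 (50 ng/mL final). Incubation 5 h at 37 °C. Plasma TNF-α quantified by ELISA, DELFIA or electrochemiluminescence against an on-plate standard curve. Duplicate 11-point curves fitted to a 4-parameter logistic. EC50 is the geometric mean over at least three donors.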

[7] = target: Tumor necrosis factor (Mus musculus) (UniProt P06804); assay: Tested for inhibition of Tumor necrosis factor, alpha in LPS-stimulated mice at a dose of 10 mg/kg; Not statistically significant.; settings: at 10 mg/kg
[8] = Tested for plasma level after 90 min of 10 mg/kg dose administered in mice; assay type: ADME, organism-based; design: dose 10 mg/kg; settings: mouse, read-out: Activity; outline: as §1
[9] = Partition coefficient (logP); assay type: physicochemical; settings: octanol/water
[10] = target: Tumor necrosis factor (Mus musculus) (UniProt P06804); assay: Tested for inhibition of Tumor necrosis factor, alpha in LPS-stimulated mice at a dose of 10 mg/kg; settings: at 10 mg/kg
Mus musculus = assay: Tested for plasma level after 90 min of 10 mg/kg dose administered in mice; Not detected.; assay type: ADME, organism-based; design: dose 10 mg/kg; settings: in vivo, 1.5 h; outline: as §1

Chain of Mitogen-activated protein kinase 14 (Mus musculus) (P47811 whole entry): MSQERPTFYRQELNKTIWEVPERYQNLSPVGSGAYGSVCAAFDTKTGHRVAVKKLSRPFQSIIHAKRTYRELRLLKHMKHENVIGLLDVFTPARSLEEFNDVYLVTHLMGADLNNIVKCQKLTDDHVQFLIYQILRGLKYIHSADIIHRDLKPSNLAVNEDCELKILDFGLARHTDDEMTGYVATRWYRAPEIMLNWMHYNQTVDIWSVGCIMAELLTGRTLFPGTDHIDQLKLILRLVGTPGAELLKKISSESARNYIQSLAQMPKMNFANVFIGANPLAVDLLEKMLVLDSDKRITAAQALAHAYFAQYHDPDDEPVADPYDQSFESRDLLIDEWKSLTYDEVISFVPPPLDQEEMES
Chain of Mitogen-activated protein kinase 14 (P47811 whole entry): as above
T1 sequence (P01375 whole entry): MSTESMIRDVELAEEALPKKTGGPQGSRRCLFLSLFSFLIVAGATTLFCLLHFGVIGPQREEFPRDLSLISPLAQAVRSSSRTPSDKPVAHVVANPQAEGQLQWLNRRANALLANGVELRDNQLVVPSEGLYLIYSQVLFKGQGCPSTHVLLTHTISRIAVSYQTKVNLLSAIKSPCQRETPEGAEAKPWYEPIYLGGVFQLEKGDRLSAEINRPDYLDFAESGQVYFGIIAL
Chain of Tumor necrosis factor (Mus musculus) (P06804 whole entry, looked up): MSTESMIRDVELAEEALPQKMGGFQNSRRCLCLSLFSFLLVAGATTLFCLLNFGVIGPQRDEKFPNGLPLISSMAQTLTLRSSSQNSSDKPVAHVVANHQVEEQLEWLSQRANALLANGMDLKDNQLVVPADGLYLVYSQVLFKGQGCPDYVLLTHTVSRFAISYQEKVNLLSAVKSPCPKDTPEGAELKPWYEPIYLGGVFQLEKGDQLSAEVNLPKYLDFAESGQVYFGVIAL

| Structure (SMILES) | Kd [1] [nM] | Tm [2] [°C] | inhibition [3] [%] | EC50 (Tumor necrosis factor [4]) [nM] | concentration at 1.5 h [5] [ng/mL] | EC50 (Tumor necrosis factor [6]) [nM] | inhibition [7] | concentration at 1.5 h [8] [ng/mL] | logP [9] | inhibition [10] [%] | Activity (Mus musculus) |
| --- | --- | --- | --- | --- | --- | --- | --- | --- | --- | --- | --- |
| Cc1ccc(-n2nc(C(C)(C)C)cc2NC(=O)Nc2ccc(OCCN3C[C@@H](C)O[C@@H](C)C3)c3ccccc23)cc1 | 1.5 | 58.4 |  |  |  |  |  |  |  |  |  |
| Cc1ccc(-n2nc(C(C)(C)C)cc2NC(=O)Nc2ccc(OCCN3C[C@H](C)O[C@@H](C)C3)c3ccccc23)cc1 | 0.096 | 62.1 | 50 | 16 | 25000 | 770 | inactive | 4200 |  |  |  |
| CC(=O)Nc1cccc(-n2nc(C(C)(C)C)cc2NC(=O)Nc2ccc(OCCN3CCOCC3)c3ccccc23)c1 | 9.9 | 55.9 |  |  |  |  |  |  |  |  |  |
| CC(C)(C)c1cc(NC(=O)Nc2ccc(OCCN3CCOCC3)c3ccccc23)n(Cc2ccccc2)n1 | 64 | 53.4 |  |  |  |  |  |  |  |  |  |
| CC(C)(C)c1cc(NC(=O)Nc2ccc(OCCN3CCOCC3)c3ccccc23)n(C2CCCCC2)n1 | 23 | 54.8 |  |  |  |  |  |  |  |  |  |
| Cc1ccc(-n2nc(C(C)(C)C)cc2NC(=O)Nc2ccc(OCCN3CCOCC3)c3ccccc23)cc1 [DORAMAPIMOD] |  | 63.5 | 84 | 18 | 75000 | 780 |  | 30000 | 4.6 | 63 |  |
| CC1(c2cc(NC(=O)Nc3ccc(OCCN4CCOCC4)c4ccccc34)n(-c3ccccc3)n2)CCCCC1 | 1.9 | 58.1 |  |  |  |  |  |  |  |  |  |
| CC(C)(C)c1cc(NC(=O)Nc2ccc(OCCN3CCOCC3)c3ccccc23)n(-c2ccc(N)cc2)n1 | 0.16 | 61.4 |  | 9 |  | 440 | inactive |  |  |  | Not Active |
| Cc1ccc(-n2nc(C(C)(C)C)cc2NC(=O)Nc2ccc(OCCN3CCOCC3)c3ccccc23)cn1 | 0.18 | 61.3 | 87 | 19 | 54000 | 530 |  | 13000 | 3.6 | 86 |  |
| Cc1ccc(-n2nc(C(C)(C)C)cc2NC(=O)Nc2ccc(OCCN3CC[S+]([O-])CC3)c3ccccc23)cc1 | 0.4 | 60.2 | 84 | 50 | 62800 | 1300 |  |  |  |  |  |
| Cc1ccc(-n2nc(C(C)(C)CO)cc2NC(=O)Nc2ccc(OCCN3CCOCC3)c3ccccc23)cc1 | 56 | 53 |  |  |  |  |  |  |  |  |  |
| CC(C)(C)c1cc(NC(=O)Nc2ccc(OCCN3CCOCC3)c3ccccc23)n(-c2cccc(N)c2)n1 | 0.23 | 60.9 |  | 11 |  | 1600 | inactive | 1400 |  |  |  |
| CC(C)(C)c1cc(NC(=O)Nc2ccc(OCCN3CCOCC3)c3ccccc23)n(-c2ccccc2)n1 | 0.23 | 61 | 81 | 9 | 38000 | 3400 |  | 5400 |  | 57 |  |
| Cc1ccc(-n2nc(C(C)(C)C)cc2NC(=O)Nc2ccc(OCCN3CCSCC3)c3ccccc23)cc1 | 5.9 | 56.6 |  |  |  |  |  |  |  |  |  |
| COc1ccc(CCOc2ccc(NC(=O)Nc3cc(C(C)(C)C)nn3-c3ccc(C)cc3)c3ccccc23)cc1OC | 3.5 | 57.3 |  |  |  |  |  |  |  |  |  |
| CC(=O)Nc1ccc(-n2nc(C(C)(C)C)cc2NC(=O)Nc2ccc(OCCN3CCOCC3)c3ccccc23)cc1 | 64 | 53.4 |  |  |  |  |  |  |  |  |  |
| Cc1ccc(-n2nc(C(C)(C)C)cc2NC(=O)Nc2ccc(OCCN3CCCCC3)c3ccccc23)cc1 | 14 | 55.4 |  |  |  |  |  |  |  |  |  |
| O=C(Nc1ccc(OCCN2CCOCC2)c2ccccc12)Nc1ccnn1-c1ccccc1 | 2400 | 49.1 |  |  |  |  |  |  |  |  |  |
| CC(C)c1cc(NC(=O)Nc2ccc(OCCN3CCOCC3)c3ccccc23)n(-c2ccccc2)n1 | 3.4 | 56.6 |  |  |  |  |  |  |  |  |  |
| Cc1ccc(-n2nc(C(C)(C)C)cc2NC(=O)Nc2ccc(OCCc3cccnc3)c3ccccc23)cc1 | 0.52 | 59.8 |  |  |  |  |  |  |  |  |  |
| Cn1nc(C(C)(C)C)cc1NC(=O)Nc1ccc(OCCN2CCOCC2)c2ccccc12 | 26 | 54.5 |  |  |  |  |  |  |  |  |  |
| CCOc1ccc(NC(=O)Nc2cc(C(C)(C)C)nn2-c2ccc(C)cc2)c2ccccc12 | 11 | 55.5 |  |  |  |  |  |  |  |  |  |
| Cc1ccc(-n2nc(C(C)(C)C)cc2NC(=O)Nc2ccc(OCCn3ccnc3)c3ccccc23)cc1 | 0.074 | 62.4 | 81 | 36 | 7000 | 1100 |  |  |  |  |  |
| Cc1ccc(-n2nc(C(C)(C)C)cc2NC(=O)Nc2ccc(OCCc3ccncc3)c3ccccc23)cc1 | 0.1 | 62.4 | 88 | 20 | 30000 | 820 |  |  |  |  |  |
| COc1ccc(-n2nc(C(C)(C)C)cc2NC(=O)Nc2ccc(OCCN3CCOCC3)c3ccccc23)cn1 | 0.87 | 59.1 | 40 | 42 | 80000 | > 10000 |  |  |  |  |  |
| Cc1ccc(-n2nc(C(C)(C)C)cc2NC(=O)Nc2ccc(OCCN3CCNCC3)c3ccccc23)cc1 | 12 | 55.6 |  |  |  |  |  |  |  |  |  |
